{"data": "Results of several laboratories", "target": "3-phosphoinositide-dependent protein kinase 1 (PDPK1, Homo sapiens, UniProt O15530)", "Sequence (O15530 1-556, as in one of the studies)": "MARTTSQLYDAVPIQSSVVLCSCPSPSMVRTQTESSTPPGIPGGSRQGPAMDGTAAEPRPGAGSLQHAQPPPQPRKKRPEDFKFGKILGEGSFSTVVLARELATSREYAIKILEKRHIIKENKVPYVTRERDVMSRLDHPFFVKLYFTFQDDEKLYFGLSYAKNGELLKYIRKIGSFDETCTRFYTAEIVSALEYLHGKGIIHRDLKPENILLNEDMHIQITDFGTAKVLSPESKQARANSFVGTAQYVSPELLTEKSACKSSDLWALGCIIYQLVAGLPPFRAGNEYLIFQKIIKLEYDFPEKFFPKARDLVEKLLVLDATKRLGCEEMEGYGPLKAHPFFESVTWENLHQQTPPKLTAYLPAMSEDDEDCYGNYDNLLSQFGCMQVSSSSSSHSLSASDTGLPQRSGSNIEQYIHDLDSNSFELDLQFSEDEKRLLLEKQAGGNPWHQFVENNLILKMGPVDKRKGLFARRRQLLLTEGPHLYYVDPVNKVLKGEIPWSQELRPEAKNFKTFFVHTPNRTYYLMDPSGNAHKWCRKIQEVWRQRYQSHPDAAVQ", "note": "Protocols differ between the studies behind these lines."}
{"SMILES": "COCCOc1nc(-c2ccc(Cl)nc2)nc2c1CN(C(=O)c1ncn3ccccc13)CC2", "assay": "cell-free assay, competition with immobilised ligand", "setting": "0.1 µM", "endpoint": "remaining binding", "value": "90%"}
{"SMILES": "Cn1c(=O)n(-c2ccc(C(C)(C)C#N)cc2)c2c3cc(-c4cnc5ccccc5c4)ccc3ncc21", "assay": "enzyme activity, inhibitor", "setting": "10 µM", "endpoint": "remaining activity", "value": "98%"}
{"SMILES": "CN(C)C1CCN(CC#Cc2nn(C3CCCC3)c3nc(NCc4ccccc4)ncc23)C1 (centres unmarked)", "assay": "enzyme activity, inhibitor, FRET", "setting": "1 µM", "endpoint": "inhibition", "value": "4%"}
{"SMILES": "CNC(=O)c1ccc(Nc2ncc(C(F)(F)F)c(NCc3nccnc3N(C)S(C)(=O)=O)n2)cc1", "assay": "cell-free assay, competition with immobilised ligand", "setting": "0.1 µM", "endpoint": "remaining binding", "value": "81%"}
{"SMILES": "CC(C)(O)[C@H]1CC[C@H](Nc2ccc3ncc(-c4cccc(C(F)(F)F)c4)n3n2)CC1", "assay": "enzyme activity, inhibitor", "setting": "1 µM", "endpoint": "remaining activity", "value": "105%"}
{"SMILES": "Cc1cc(NC(=O)c2cccc3cc(-c4cccc5[nH]nc(N)c45)ccc23)ccc1F", "assay": "enzyme activity, inhibitor", "setting": "0.1 µM", "endpoint": "activity vs control", "value": "101%"}
{"SMILES": "O=C1Nc2ccc(Cl)cc2C1=Cc1cc(Cl)c(O)c(Cl)c1", "assay": "cell-free assay", "setting": "0.5 µM", "endpoint": "remaining signal", "value": "103%"}
{"SMILES": "Nc1ncnc2occ(-c3ccc(NC(=O)Nc4cc(C(F)(F)F)ccc4F)cc3)c12", "assay": "cell-free assay, inhibitor", "setting": "20 µM", "endpoint": "remaining signal", "value": "4.3%"}
{"SMILES": "O=C1NC(=O)c2cc(Nc3ccc(F)cc3)c(Nc3ccc(F)cc3)cc21", "assay": "cell-free assay", "setting": "0.5 µM", "endpoint": "remaining signal", "value": "102%"}
{"SMILES": "Cc1ccc(NC(=O)c2ccc(C)c(C(F)(F)F)c2)cc1C#Cc1nn(C2CCC(O)CC2)c2ncnc(N)c12 (centres unmarked)", "assay": "cell-free assay", "setting": "10 µM", "endpoint": "remaining signal", "value": "113%"}
{"SMILES": "Nc1nc(Nc2ccccc2)sc1C(=O)c1c(F)cccc1F", "assay": "enzyme activity, inhibitor", "setting": "10 µM", "endpoint": "remaining activity", "value": "65%"}
{"SMILES": "COc1cccc(CNC(=O)c2nc3scc(COCc4ccc(C(=O)O)cc4)c3c(=O)[nH]2)c1", "assay": "cell-free assay, competition with immobilised ligand", "setting": "1 µM", "endpoint": "remaining binding", "value": "87.8%"}
{"SMILES": "O=Nc1c(-c2c(O)[nH]c3ccccc23)[nH]c2ccccc12", "assay": "cell-free assay", "setting": "0.5 µM", "endpoint": "remaining signal", "value": "93%"}
{"SMILES": "CCCCN(CCCC)C(=O)CN1C[C@H](c2cc(OC)c3c(c2)OCO3)[C@@H](C(=O)O)[C@@H]1CC(C)(C)CCC", "assay": "cell-free assay, competition with immobilised ligand", "setting": "1 µM", "endpoint": "remaining binding", "value": "100%"}
{"SMILES": "CCN(CC)c1ccc(C2=NNC(=O)CC2C)cc1[N+](=O)[O-] (centres unmarked)", "assay": "enzyme activity, inhibitor", "setting": "10 µM", "endpoint": "remaining activity", "value": "116%"}
{"SMILES": "CC(=O)C1=C(C)N(c2cccc(C(F)(F)F)c2)C(=O)N[C@@H]1c1ccc(C#N)nc1", "assay": "cell-free assay, competition with immobilised ligand", "setting": "1 µM", "endpoint": "remaining binding", "value": "93.4%"}
{"SMILES": "Cc1sc(C(=O)NC2COC2)cc1-n1cc(NC(=O)Nc2c(F)cccc2Cl)cn1", "assay": "enzyme activity, inhibitor", "setting": "10 µM", "endpoint": "remaining activity", "value": "99.2%"}
